High-throughput results as filed in PubChem BioAssay.
Shown are actives, neighbours in structure and some others; about 2.1% of the full set was active somewhere.
CCR6 antagonist = blocks CCL20-driven beta-arrestin recruitment at human CCR6 | AID 493098 | 0.49% of 340,000 active | inhibition, % at 20 µM | CHO-K1 CCR6 PathHunter beta-arrestin, luminescence, CCL20-stimulated;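 active = compounds whose inhibition of the agonist-driven luminescence signal at 20 µM reaches about 50%, limit read from the data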;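 also: cells stimulated with CCL20 at 14 nM final; plate controls were DMSO with CCL20 for no effect and DMSO without agonist for full effect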
Target sequence (P51684 whole entry, looked up): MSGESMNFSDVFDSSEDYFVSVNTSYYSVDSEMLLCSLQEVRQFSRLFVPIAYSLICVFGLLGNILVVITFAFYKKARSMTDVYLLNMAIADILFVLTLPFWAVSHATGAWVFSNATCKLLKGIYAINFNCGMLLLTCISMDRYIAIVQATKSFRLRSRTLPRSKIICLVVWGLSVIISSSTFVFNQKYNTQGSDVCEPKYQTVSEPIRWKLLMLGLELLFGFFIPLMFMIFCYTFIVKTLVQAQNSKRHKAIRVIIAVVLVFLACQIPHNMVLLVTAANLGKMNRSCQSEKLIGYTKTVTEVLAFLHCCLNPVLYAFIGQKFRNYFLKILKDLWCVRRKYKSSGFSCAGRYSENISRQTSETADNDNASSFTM
CXCR6 block = inhibitors of human CXCR6 receptor. inhibition, % at 20 µM. 0.36% of 360,000 active. AID 602244. CHO-K1 PathHunter CXCR6 beta-arrestin, luminescence; in the data active = inhibition above about 34%, passing the limit was not always enough;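 also: antagonist mode with CXCL16 agonist at 10 nM final; 0% = 10 nM CXCL16 with DMSO and 100% = unstimulated wells without agonist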
APJ antag = blocks the human apelin receptor APJ; P35414; CHO-K1 APJ beta-arrestin complementation, luminescence; inhibition, % at 20 µM; 0.32% of 330,000 active; AID 2521;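 active = inhibition above about 40% at 20 µM, limit read from the data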;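 also: cells challenged with 10 nM apelin-13 agonist together with compound; plate controls were apelin-13 plus DMSO wells for no effect and DMSO wells lacking apelin-13 for full effect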
APJ ag = APJ receptor agonism; CHO-K1 APJ PathHunter beta-arrestin, luminescence; 0% DMSO wells, 100% apelin; P35414; activation, % at 20 µM; AID 2520; 0.11% of 330,000 active;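 active = activation more than six SD over the plate average, tested at 20 µM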;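 also: 0% = DMSO alone and 100% = apelin-13 at 10 nM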
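Material: CHO-K1 APJ beta-arrestin complementation cell line; Input: cell density 1000 per well; Incubation: compound stimulation 90 min at 25 °C, detection 60 min; Signal: luminescence from split beta-galactosidase complementation, Galacton Star/Emerald II substrate; Controls: DMSO-only wells as negative, 10 nM Apelin-13 as positive control.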
EBI2 block = antagonists of human EBI2 receptor; EBI2 beta-arrestin recruitment, luminescence, 7a,25-OHC stimulated; inhibition, % at 5 µM; 0.81% of 360,000 active; in the data active = inhibition above about 38%;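 also: enzyme fragment complementation signal reports receptor beta-arrestin coupling in cells; 0% = agonist plus DMSO wells and 100% = wells without agonist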
HTR2A ag = activates the mouse 5-HT2A serotonin receptor | 0.66% of 360,000 active | CHO-K1 mHTR2A beta-arrestin complementation, luminescence; percent of 30 µM serotonin response | activation, % at 7.6 µM | AID 624169;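 active = activation above a run cutoff, the mean activation of all tested compounds plus 3 SD, cut at about 14% in these data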;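 also: 0% = plate median of compound wells and 100% = 30 µM serotonin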
Numbers without * were called inactive.

CC(C)(C)c1ccc(CN2N=Nc3ccccc3S2(=O)=O)cc1 was read as CCR6 antagonist 64*, CXCR6 block 49*, APJ antag 33, APJ ag 9, EBI2 block 7 and HTR2A ag 1.
CC1(C)OC(c2ccccc2)=C/C(=C/C=C2C(=O)c3ccccc3C2=O)O1 was read as CCR6 antagonist 59*, CXCR6 block 46*, APJ antag 36, APJ ag -7, EBI2 block 10 and HTR2A ag 0.
Screening CC1=C(C(=O)N(C)C)CC(CC(=O)NCCCN(C)C)C(=O)N1CCCN1CCCC1=O (stereo unspecified) returned CXCR6 block -2, EBI2 block -9 and HTR2A ag -1.
`COc1ccc(NC(=O)c2cc(-c3ccco3)on2)c(OC)c1` gave CCR6 antagonist -4, CXCR6 block -5, APJ antag 2, APJ ag 3, EBI2 block -8 and HTR2A ag 5.
CC(C)SC1=NC(C)(C)C=C(/C=C/c2c(Cl)cccc2Cl)N1 was read as CCR6 antagonist 52*, CXCR6 block 9, APJ antag 11, APJ ag -1, EBI2 block 0 and HTR2A ag -4.
Screening COc1ccc(Oc2ccc(/C=C/C(=O)c3ccc(O)cc3)cc2[N+](=O)[O-])cc1 returned CCR6 antagonist 43, CXCR6 block 5, APJ antag 18, APJ ag -4, EBI2 block 79* and HTR2A ag -7.
Screening COc1ccc(C[C@H]2c3cc(O)c(OC)cc3CC[N+]2(C)[O-])cc1O (stereo partly specified) returned CCR6 antagonist 59*, CXCR6 block 30, APJ antag 21, APJ ag -12, EBI2 block -6 and HTR2A ag -3.
`COc1ccc2cc(C#N)c(SCC(=O)N3CC(=O)Nc4ccccc43)nc2c1` gave CCR6 antagonist -5, CXCR6 block -2, APJ antag 5, APJ ag -2, EBI2 block 74* and HTR2A ag -3.
For Cc1cccc(NC(=O)Cn2nnc3sc4c(c3c2=O)CC(C)(C)OC4)c1 the results were CCR6 antagonist 0, CXCR6 block -8, APJ antag 2, APJ ag 1, EBI2 block 1 and HTR2A ag 1.
Screening COc1ccc(C(=O)/C=C/c2cccs2)c(OC(=O)c2cccc([N+](=O)[O-])c2)c1 returned CCR6 antagonist 11, CXCR6 block -3, APJ antag 4, APJ ag -2, EBI2 block -2 and HTR2A ag -1.
`CC1=NN(c2ccccc2)C(=O)/C1=C/C=C/c1ccc(N(C)C)cc1` gave CCR6 antagonist 89*, CXCR6 block 71*, EBI2 block 56* and HTR2A ag -2.
Nc1cccc2c1C(=O)N(C(=O)/C=C/c1cccc(Br)c1)C2=O was read as CCR6 antagonist 64*, CXCR6 block 38*, EBI2 block 2 and HTR2A ag 0.
O=C(COc1ccc(Br)cc1Cl)N1CCN(c2ncccn2)CC1 was read as CCR6 antagonist 6, CXCR6 block -4, APJ antag 7, APJ ag -3, EBI2 block 0 and HTR2A ag -5.
O=C(Nc1ccc2c(c1)OCO2)c1cccc2c1C(=O)N(C1CCCCC1)C2 was read as CCR6 antagonist 20, CXCR6 block 3, APJ antag 6, APJ ag 5, EBI2 block -4 and HTR2A ag -2.
Screening O=C(OCC(=O)c1ccc[nH]1)c1cncc(Br)c1 returned CCR6 antagonist 0, CXCR6 block 0, APJ antag 15, APJ ag -2, EBI2 block -1 and HTR2A ag 15*.
`CC(=O)Nc1sc(N/N=C\c2ccc(O)cc2)nc1-c1cccs1` gave CCR6 antagonist 23, CXCR6 block 4, APJ antag -18, APJ ag -5, EBI2 block 3 and HTR2A ag -4.
Cc1ccc(S(=O)(=O)c2c(N)n(/N=C/c3ccco3)c3nc4ccccc4nc23)cc1C was read as CCR6 antagonist 7, CXCR6 block 7, APJ antag -13, APJ ag 3, EBI2 block 46* and HTR2A ag 5.
CC1(C)C2CC[C@]3(C)C(CC=C4[C@@H]5C[C@@](C)(CO)[C@@H]6C[C@@]5(CC[C@]43C)C(=O)O6)[C@@]2(C)CC[C@@H]1O (stereo partly specified) was read as CCR6 antagonist 56*, APJ antag 13 and APJ ag 0.
O=C(/C=C/[C@H]1O[C@@H](n2cnc3c(NC(=O)c4ccccc4)ncnc32)[C@H](O)[C@@H]1O)NCCCN1CCCC1=O was read as CXCR6 block -4, EBI2 block 4 and HTR2A ag -2.
For O=C(CSc1nnc2c(n1)[nH]c1ccc(F)cc12)Nc1ccccc1F the results were CCR6 antagonist 8, CXCR6 block 3, APJ antag 15, APJ ag -3, EBI2 block -17 and HTR2A ag 6.
N#Cc1nccnc1S(=O)(=O)c1cccs1 was read as CCR6 antagonist 23, APJ antag 56* and APJ ag -3.
For Cc1cc(Cl)c(S(=O)(=O)NC2CCCC2)cc1OCC(=O)NC1CCCCC1 the results were CCR6 antagonist -14, CXCR6 block 6, APJ antag 0, APJ ag 1, EBI2 block 45* and HTR2A ag 0.
For CCOc1cc(/C=C(\C#N)C(=O)Nc2ccccn2)ccc1O the results were CCR6 antagonist 15, CXCR6 block 0, APJ antag 3, APJ ag -1, EBI2 block 1 and HTR2A ag -3.
`COc1ccc(N/N=C(/N=Nc2nc(C)cc(=O)[nH]2)c2ccccc2)cc1` gave CCR6 antagonist 47, CXCR6 block 33*, APJ antag 22, APJ ag -4, EBI2 block 22 and HTR2A ag 4.
Screening COC(=O)/C(=C/c1cccc([N+](=O)[O-])c1)NC(=O)c1ccc(OC)cc1 returned CCR6 antagonist 15, CXCR6 block -1, APJ antag 1, APJ ag -1, EBI2 block -2 and HTR2A ag 1.
CCOC(=O)/C(=C\c1ccc(OC(F)F)cc1)C1=Nn2c(nnc2-c2ccc(Cl)cc2)SC1 was read as CCR6 antagonist 22, CXCR6 block 18, EBI2 block 54* and HTR2A ag 2.
For CN(C)CC(O)c1ccc(C=Cc2ccc(Cl)cc2)cc1 (stereo unspecified) the results were CCR6 antagonist 88*, CXCR6 block 19, EBI2 block -22 and HTR2A ag -3.
